Test results taken from ChEMBL document CHEMBL4513216, “Probing the Open Global Health Chemical Diversity Library for Multistage-Active Starting Points for Next-Generation Antimalarials” (ACS Infect Dis, 2020).

What was measured:
[1] = (§1) Toxicity liver stage against HepG2, at 10uM; type: cell-based; set-up: test concentration 10 uM, cell line HepG2-A16-CD81EGFP; settings: human, HepG2-A16-CD81EGFP cells; read-out: INHIBITION
How it was run: (§2)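 Uninfected HepG2-A16-CD81EGFP cells, 3 × 10^3 per well, 1536-well, plated on prespotted compound at 10 μM final, parasite-free screening media added to match infected plates; puromycin 10 μM positive, DMSO 0.5% negative; run in parallel with 48 h PbLuc assay at 37 °C, 5% CO2; viability by CellTiter-Glo luminescence, normalized to controls.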

[2] = tested on: HepG2; experiment: as §1; type: cell-based; set-up: test concentration 10 uM, cell line HepG2-A16-CD81EGFP; settings: human, hepg2, 10 µM; 10 µM; how it was run: as §2

| SMILES | cytotoxicity at 10 µM [1] | INHIBITION [2] |
| --- | --- | --- |
| CCc1c(C)nn2c(O)cc(C3CCN(C(=O)c4ccccn4)C3)nc12 (configuration not stated) | 6.7% | 4.85% |
| CC(OCC1CC1)C(=O)Nc1ncn(CC(=O)N2CCCCCC2)n1 (configuration not stated) | -15.2% |  |
| O=C(NCC1CCN(CCc2ccccc2)C1)c1cc(Cl)c[nH]1 (configuration not stated) | 10% |  |
| COCC1CN(C(=O)c2cccc(C)n2)Cc2ncnn2C1 (configuration not stated) | 3.84% |  |
| Cc1ccc(-c2ccc(C3CNCCO3)nc2)cc1 (configuration not stated) | -5.3% |  |
| CC(C)=CCC/C(C)=C/CN1CCN(C)C2(CCNC(=O)CC2)C1 (configuration not stated) | -54.1% |  |
| CC(=O)NCC(=O)N1CCc2c(CNc3ncccn3)cncc2C1 | 1.59% |  |
| COCCN1CCC(c2nc3ccc(-c4ccccc4)cn3n2)CC1 | -8.84% |  |
| Cc1nonc1CNC(=O)C(C)Oc1ccccc1F (configuration not stated) | 2.57% |  |
| COc1c(C2CCCN2C(=O)c2ccnc(C)n2)c(C)nn1C (configuration not stated) | -12% |  |
| CC(C)C(C)(C#N)NC(=O)Cn1cc(Cl)cn1 (configuration not stated) | 1.18% |  |
| CC(=O)Cc1c(C)nn(-c2cncc(N)c2)c1C | -4.05% |  |
| CCN(CC)C(=O)CCNc1cncc(-n2nc(C)cc2C)n1 | 2.41% |  |
| Cc1noc(C)c1CNC(=O)N1Cc2ccccc2N(C)CC1C (configuration not stated) | -2.42% |  |
| O=C(c1cnccn1)N1CCO[C@H]2[C@H](OCc3cccnc3)CC[C@@H]21 | -9.45% |  |
| CCn1cc(CNC(=O)CCn2ncc3c(Cl)cccc32)cn1 | 10.9% |  |
| CCc1ccc(C(=O)N2CCCN(Cc3nccn3CC)CC2)s1 | -8.72% |  |
| Cc1cc(CNc2cccc(Cl)c2C)no1 | -2.4% |  |
| Cc1c[nH]c(C2CN(Cc3ccccc3C(=O)O)CCO2)n1 (configuration not stated) | -0.822% |  |

| SMILES | cytotoxicity at 10 µM [1] | INHIBITION [2] |
| --- | --- | --- |
| Cc1ccc(CCN[C@@H]2c3ccccc3C3(CCNCC3)[C@H]2O)s1 | -2.72% |  |
| CC(C)(O)CN1CCN(C(=O)c2ccc3c(c2)COC3)CC1 | -0.644% |  |
| CN(Cc1ccc(CCC(C)(C)O)cc1)Cc1cccc(O)c1 | -7.43% |  |
| COc1ncccc1CN1C[C@H](C(=O)N2CCCO2)[C@@H]2CCO[C@@H]2C1 | 11.2% |  |
| CC(C)c1nc(C2CCCN2CCN2CCCCC2)no1 (configuration not stated) | -4.58% |  |
| Cn1ncc(NC(=O)Cn2ccc(-c3cccc(F)c3)n2)n1 | 1.73% |  |
| COC1C[C@@H]2CN(C(=O)c3[nH]nc4c3CCCC4)C[C@@H]2C1 (some centres not stated) | 0.0252% |  |
| CC(=O)Nc1ncc(S(=O)(=O)Nc2cccc(F)c2)s1 | 2.93% |  |
| CCN(c1ccc(C(=O)N2CCCCCC2)cc1)S(=O)(=O)CC | -2.25% |  |
| Cn1cc(CN2CCCC23CCN(S(C)(=O)=O)CC3)cn1 | -82.1% |  |
| COCC(=O)NCCc1ccc(I)s1 | 11.3% |  |
| CC(=O)N(Cc1noc(C)n1)C1CCN(Cc2ccon2)C1 (configuration not stated) | 4.74% |  |
| Cc1ncsc1CN1C[C@@H](OCC(=O)N(C)C)[C@H]2OCCC[C@H]21 | -139% |  |
| COc1c(F)cccc1C(=O)N(C)Cc1nc(-c2ccccn2)no1 | -1.51% |  |
| CNC(=O)[C@@]12CCC3(CCN(C(=O)COC)CC3)[C@@H]1CN(S(C)(=O)=O)C2 | 4.53% |  |
| CCOC(=O)[C@H]1[C@@H](O)C(=O)N(C)C12CCN(C(=O)OCC)CC2 | -7.83% |  |
| CC(C)N1Cc2cccc(NCC(=O)N(C)C)c2C1 | 6.05% |  |
| CCc1nccn1C1CCCN(C(=O)c2ccc(N(C)C)nn2)C1 (configuration not stated) | 3.19% |  |
| CCn1nc(C)c(CN2CCNCC2)c1C | 6.4% |  |

| SMILES | cytotoxicity at 10 µM [1] | INHIBITION [2] |
| --- | --- | --- |
| Cc1nc(CN2CCC3(CCCN(Cc4cccnc4)C3)C2=O)cs1 (configuration not stated) | 20.8% |  |
| CC(C)N1CCOC[C@H]1c1nc(-c2ccncc2)c[nH]1 | 6.73% |  |
| COCc1noc(-c2ccc(N(C)Cc3c(C)n[nH]c3C)nc2)n1 | 0.897% |  |
| CCOC(CC)C(=O)NCCC(=O)N1CCN(c2ncccn2)CC1 (configuration not stated) | -3.91% |  |
| COc1cc(OC)c(CNC(=O)NCc2ccc(C#N)cc2)c(OC)c1 | 8.01% |  |
| Cc1cccc(CN2CCN(c3nc(CO)cs3)CC2)c1 | -11.6% |  |
| NC(=O)CN1CCCC(C(=O)N2CCC(O)(c3ccccc3)CC2)C1 (configuration not stated) | -7.55% |  |
| CCOCC1CN(Cc2cnn(C)c2)Cc2ncn(C)c21 (configuration not stated) | -79.2% |  |
| NC(=O)CSCC(=O)N1CCc2cc(Cl)cc(Cl)c2C1 | 27.9% |  |
| COCCC(=O)N(CCC#N)c1ccc(C)c(C)c1 | 3.43% |  |
| O=C(c1cnc(-c2ccco2)s1)N1CCCCC1Cn1cccn1 (configuration not stated) | -5.83% |  |
| CCc1ncc2c(n1)CN(Cc1nc(-c3ccoc3)no1)CC2 | 1.61% |  |
| CCc1nccn1C1CCCN(C(=O)c2ccc(OC)c(OC)c2)C1 (configuration not stated) | -20.6% |  |
| O=C(NCc1nncn1C1CC1)C1(c2cccc(F)c2)CCOCC1 | -2.07% |  |
| CCOCCCNC(=O)CCSCc1csc(C)n1 | -3.57% |  |
| CCCn1nnnc1COc1cc(OC)ccc1C(N)=O | -4.42% |  |
| CCn1c(C2CCCN(S(=O)(=O)C3CC3)C2)nn(CCN(C)C)c1=O (configuration not stated) | 0.522% |  |
| Cn1cc(C(=O)N2CCCC2c2ccc3c(c2)OCCO3)ccc1=O (configuration not stated) | 3.92% |  |
